Measured values published in ChEMBL document CHEMBL4680128, “Synthesis of a novel and potent small-molecule antagonist of PAC1 receptor for the treatment of neuropathic pain” (Eur J Med Chem, 2020).
The source made the active and inactive calls.

Experiments:
[1] = target: T1, Pituitary adenylate cyclase-activating polypeptide type I receptor (Homo sapiens, UniProt P41586); assay: Antagonist activity at PAC1 receptor (unknown origin) expressed in CHO cells assessed as inhibition of PACAP-induced inhibition of CREB phosphorylation preincubated for 30 mins followed by PACAP stimulation and measured after 30 mins by Western blot analysis; format: cell-based; conditions: for inhibition: filed as antagonist, time 60.0 min
Method in brief: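 PAC1/CHO cells seeded at 1×10^5 cells/well and grown 48 h, then pretreated 30 min with agent over 10 pM to 10 nM (vehicle 0.1% DMSO). Stimulated with PACAP 1 nM for 30 min. Western blot of 20 µg lysate for phospho-CREB (Ser133) and total CREB, with pCREB normalised to total CREB. IC50 taken from the dose series. n = 3-5.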

[2] = Effect on nociception on contralateral paw in ddy mouse model of spinal nerve ligation-induced neuropathic pain at 100 pmol, it administered as single dose measured up to 24 hrs; format: ADME; conditions: in vivo, icv_or_intrathecal
Mus musculus [3] = assay: Antiallodynic activity in ddy mouse model of spinal nerve ligation-induced neuropathic pain assessed as […] at 100 pmol, it administered as single dose measured up to 24 hrs; format: functional, organism-based; conditions: time hrs <=24
Mus musculus [4] = organism: Mus musculus; assay: Antiallodynic activity in PACAP-induced mechanical allodynia ddy mouse model assessed as increase in ipsilateral paw withdrawal threshold at 100 pmol, it; format: functional, organism-based
Method in brief: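 Male ddY mice, 6 weeks old at start. Agent 100 pmol co-injected i.t. with PACAP 100 pmol in 5 µl by lumbar (L5/L6) puncture; diluted in PBS or ACSF. Hind-paw 50% withdrawal threshold measured with von Frey hairs by the up-down method. n = 6, compared with vehicle.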

[5] = Effect on nociception on contralateral paw in ddy mouse model of spinal nerve ligation-induced neuropathic pain at 30 mg/kg, po administered as single dose measured up to 24 hrs; format: ADME, organism-based; conditions: in vivo
Method in brief: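 Spinal nerve ligation performed in male ddY mice. On day 14 after SNL, a single oral dose of 30 mg/kg given. Ipsilateral and contralateral hind-paw 50% gram thresholds measured by von Frey up-down method at serial times after dosing. n = 6 per group, compared with vehicle.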

[6] = target: T1, Pituitary adenylate cyclase-activating polypeptide type I receptor; assay: Antagonist activity at PAC1 receptor (unknown origin) expressed in CHO cells assessed as inhibition of PACAP-induced inhibition of CREB phosphorylation at 1 nM preincubated for 30 mins followed by PACAP stimulation and measured after 30 mins by Western blot analysis relative to control; values are per cent of control; conditions: time 60.0 min
Target sequence in this assay (P41586 21-468 limits assumed): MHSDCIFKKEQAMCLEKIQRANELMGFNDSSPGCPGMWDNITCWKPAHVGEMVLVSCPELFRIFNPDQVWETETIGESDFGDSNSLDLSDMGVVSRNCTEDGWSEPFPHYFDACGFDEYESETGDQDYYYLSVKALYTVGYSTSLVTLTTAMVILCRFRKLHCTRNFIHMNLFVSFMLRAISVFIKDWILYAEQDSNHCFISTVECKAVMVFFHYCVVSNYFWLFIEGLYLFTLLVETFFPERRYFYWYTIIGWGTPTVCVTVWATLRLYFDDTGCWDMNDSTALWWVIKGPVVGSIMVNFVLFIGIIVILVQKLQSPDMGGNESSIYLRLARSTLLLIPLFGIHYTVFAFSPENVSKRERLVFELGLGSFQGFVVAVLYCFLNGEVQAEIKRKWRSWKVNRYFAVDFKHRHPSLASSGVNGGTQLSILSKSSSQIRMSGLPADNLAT

Structure (SMILES) | IC50 [1] | inhibition [1] | Activity [2] | Activity (Mus musculus [3]) | Activity (Mus musculus [4]) | Activity [5] | residual activity [6]
O=C(NCCc1c[nH]cn1)C1CC(=O)N(c2n[nH]c3c(Cl)cccc23)C1 (centres undefined) | < 0.01 nM | Dose-dependent effect | Non-Toxic | Active | Active | Non-Toxic | 11.9%
O=C(NCCc1c[nH]cn1)C1CC(=O)N(c2n[nH]c3ccccc23)C1 (centres undefined) | 0.182 nM | Dose-dependent effect | Non-Toxic | Active | Active | Non-Toxic | 30.6%
